This passage reports Ki and Ki app results from ChEMBL document CHEMBL1124724, “Steroidal A ring aryl carboxylic acids: a new class of steroid 5 alpha-reductase inhibitors” (J Med Chem, 1990).

pKi: −log10 of the molar value.

The nature of assay [1]: Inhibition of Steroid 5-alpha-reductase of benign hyperplastic human prostatic tissue. To be noted: read-out: Ki app. Put shortly: (§1)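 Ethyl acetate quench with carrier steroids; product is DHT plus ADIOL from radiolabel split. Ki,app is given as a range over several microsome preparations; >10 000 means under 50% inhibition at top concentration.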
In assay [2] the target is T1, Steroid 5-alpha-reductase (Rattus norvegicus, UniProt P24008+P31214).
T1 sequence (P24008 whole entry): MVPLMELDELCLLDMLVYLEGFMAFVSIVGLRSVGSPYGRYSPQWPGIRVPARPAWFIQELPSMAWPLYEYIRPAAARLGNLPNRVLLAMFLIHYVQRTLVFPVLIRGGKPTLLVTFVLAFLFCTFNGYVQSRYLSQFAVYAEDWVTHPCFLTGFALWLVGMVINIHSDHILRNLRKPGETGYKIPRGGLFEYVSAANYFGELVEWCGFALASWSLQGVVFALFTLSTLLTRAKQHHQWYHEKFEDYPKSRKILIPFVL
T1 sequence (P31214 whole entry): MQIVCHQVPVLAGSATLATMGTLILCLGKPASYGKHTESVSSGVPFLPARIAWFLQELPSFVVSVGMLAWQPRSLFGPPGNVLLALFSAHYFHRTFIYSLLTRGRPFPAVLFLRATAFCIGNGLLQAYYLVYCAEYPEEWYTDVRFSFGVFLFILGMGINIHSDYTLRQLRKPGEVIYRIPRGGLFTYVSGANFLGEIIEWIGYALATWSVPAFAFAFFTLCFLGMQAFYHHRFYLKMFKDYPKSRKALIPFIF
In words: Inhibition of Steroid 5-alpha-reductase of rat ventral prostate tissue. It is filed as tissue-based, Prostate gland. Put shortly:
(§2)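 Activity is total 5α-reduced products (DHT + ADIOL) by radiolabel after ethyl acetate extraction. Ki,app is given as a range across microsome preparations; >10 000 means under 50% inhibition at highest concentration.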

In assay [3] the target is T1, Steroid 5-alpha-reductase. The assay can be described thus: In vitro inhibition against Steroid 5-alpha-reductase of whole rat ventral prostate tissue expressed as apparent inhibition constant. It counts as functional, tissue-based, Prostate gland. Put shortly:
as §2

For assay [4], the target named is T2, 3-oxo-5-alpha-steroid 4-dehydrogenase 2 (Homo sapiens, UniProt P31213).
T2 sequence (P31213 whole entry): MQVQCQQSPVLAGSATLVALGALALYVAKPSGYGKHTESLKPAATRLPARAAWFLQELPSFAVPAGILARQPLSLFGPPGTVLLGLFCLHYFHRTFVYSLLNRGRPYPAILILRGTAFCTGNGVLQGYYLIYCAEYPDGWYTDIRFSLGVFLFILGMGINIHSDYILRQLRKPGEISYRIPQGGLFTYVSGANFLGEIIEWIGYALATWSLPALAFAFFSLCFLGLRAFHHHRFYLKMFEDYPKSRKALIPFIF
In words: In vitro inhibition against Steroid 5-alpha-reductase of benign hyperplastic human prostatic tissue expressed as apparent inhibition constant. It counts as functional. To be noted: read-out: Ki app. Put shortly:
as §1

As to `CC(C)N(C(=O)[C@H]1CC[C@H]2[C@@H]3CCc4cc(C(=O)O)ccc4[C@H]3CC[C@]12C)C(C)C`, the pKi (usually the Ki on a negative log10 scale, so that one unit is a factor of ten) in assay [1] is 7.70. This compound also showed a Ki app in assay [2] of 356 nM.

With `CC(C)N(C(=O)[C@H]1CC[C@H]2[C@@H]3CCc4c(ccc(C(=O)O)c4Br)[C@H]3CC[C@]12C)C(C)C`, in assay [1], the negative-log Ki (pKi) was 6.67. Besides, the Ki app in assay [2] was found to be 1900 nM.

In the case of `CC(C)N(C(=O)[C@H]1CC[C@H]2[C@@H]3CCc4c(ccc(C(=O)O)c4F)[C@H]3CC[C@]12C)C(C)C`, the pKi in assay [1] was 8.00. The Ki app in assay [2] came out at 500 nM.

For `Cc1c(C(=O)O)ccc2c1CC[C@@H]1[C@@H]2CC[C@]2(C)[C@@H](C(=O)N(C(C)C)C(C)C)CC[C@@H]12`, the negative-log Ki (pKi) in assay [1] is 6.59. Further, the Ki app in assay [2] is on record as 7000 nM.

`CC(C)(C)NC(=O)[C@H]1CC[C@H]2[C@@H]3CCc4cc(C(=O)O)ccc4[C@H]3CC[C@]12C`: the pKi in assay [1] was 7.37. The Ki app in assay [2] is on record as 150 nM.

Consider `CC(C)N(C(=O)[C@H]1CC[C@H]2[C@@H]3CCc4c(ccc(C(=O)O)c4Cl)[C@H]3CC[C@]12C)C(C)C`, for which, in assay [1], the pKi was 6.92. In assay [2], this compound yielded a Ki app of 900 nM.

In the case of `CC(C)N(C(=O)[C@H]1CC[C@H]2[C@@H]3CCc4c(ccc(C(=O)O)c4C#N)[C@H]3CC[C@]12C)C(C)C`, in assay [1], the pKi was 6.70. The Ki app in assay [2] is reported as above 10000 nM.

For `CC(C)N(C(=O)[C@H]1CC[C@H]2[C@@H]3CCc4cc(C(=O)O)c(Cl)cc4[C@H]3CC[C@]12C)C(C)C`, the pKi in assay [1] was 7.46. Besides, in assay [2], the Ki app was 200 nM.

In the case of `CC(C)N(C(=O)[C@H]1CC[C@H]2[C@@H]3CCc4cc(C(=O)O)c(C#N)cc4[C@H]3CC[C@]12C)C(C)C`, the pKi in assay [1] is 7.19. In addition, the Ki app in assay [2] was determined as 950 nM.

In the case of `Cc1cc2c(cc1C(=O)O)CC[C@@H]1[C@@H]2CC[C@]2(C)[C@@H](C(=O)N(C(C)C)C(C)C)CC[C@@H]12`, the pKi in assay [1] was 7.22. For the same compound, in assay [2], the Ki app turned out to be 340 nM.

For `CC(C)N(C(=O)[C@H]1CC[C@H]2[C@@H]3CCc4cc(C(=O)O)c(Br)cc4[C@H]3CC[C@]12C)C(C)C`, in assay [1], the pKi was 7.12. Besides, the Ki app in assay [2] was determined as 260 nM.

As for `CC(C)N(C(=O)[C@H]1CC[C@H]2[C@@H]3CCc4cc(C(=O)O)c(C(=O)O)cc4[C@H]3CC[C@]12C)C(C)C`, the Ki app in assay [3] is recorded as above 10000 nM. For the same compound, the pKi in assay [4] was 5.30.

Regarding `CC(C)N(C(=O)[C@H]1CCC2C3C=Cc4cc(C(=O)O)ccc4C3CC[C@@]21C)C(C)C` (stereo not given in full), the pKi in assay [1] is 7.52. Also, the Ki app in assay [2] is listed as 450 nM.

Take `CC(C)N(C(=O)[C@H]1CCC2c3ccc4cc(C(=O)O)ccc4c3CC[C@@]21C)C(C)C` (stereo not given in full): the pKi in assay [1] was 7.44. In assay [2], this compound displayed a Ki app of 350 nM.

For `CC(C)(C)NC(=O)C1=CCC2C3CCc4cc(C(=O)O)ccc4C3CC[C@]12C` (stereo not given in full), the pKi in assay [1] was 7.22. The Ki app in assay [2] was found to be 200 nM.
